In one assay the test system is Escherichia coli. The assay can be described thus: Antibacterial activity against Escherichia coli after 24 hrs by broth microdilution method. Type of assay: functional. An outline of the steps:
(§1)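 Broth microdilution, 96-well. Inoculum from 24 h broth cultures adjusted to 0.5 McFarland. Compounds dissolved in DMSO at 1 mg/mL (stock), two-fold serial dilutions in tryptone broth (1000 to 3.9 μg/mL). Positive controls: tetracyclin for bacteria, nystatin for fungi. Incubated 37 °C, 24 h. Then 0.01% aqueous resazurin added for viability. MIC = lowest concentration inhibiting growth.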

The next assay deals with Staphylococcus aureus. In words: Antibacterial activity against Staphylococcus aureus after 24 hrs by broth microdilution method. In kind it is functional. The gist of the method: as §1
For orientation: Dilution methods test growth across graded concentrations, often in twofold steps.

The subject of another assay is Candida albicans. The assay can be described thus: Antifungal activity against Candida albicans after 24 hrs by broth microdilution method. Type of assay: functional. The gist of the method: as §1
Another assay concerns Salmonella typhi. The assay can be described thus: Antibacterial activity against Salmonella typhi after 24 hrs by broth microdilution method. In kind it is functional, Salmonella enterica subsp. enterica serovar Typhi. Conditions: Salmonella enterica. The gist of the method: as §1
Assay [1] concerns Mycobacterium tuberculosis. The assay can be described thus: Antitubercular activity against Mycobacterium tuberculosis H37Rv ATCC 27294 at 7.8 ug/ml after 5 days by microplate alamar blue assay. In kind it is functional. An outline of the steps:
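Single-concentration primary screen at 7.8 µg/mL against M. tuberculosis H37Rv (ATCC-27294) by MABA, read as percent inhibition. Run in Middlebrook 7H9 broth, with BACTEC 12B medium also cited, at 37 °C for 5 days. Then 1:1 Alamar Blue/10% Tween 80 added and incubated 24 h. Colour read: blue = inhibition, pink = growth.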

In assay [2] the test system is Mycobacterium tuberculosis. In words: Antitubercular activity against Mycobacterium tuberculosis H37Rv ATCC 27294 after 5 days by microplate alamar blue assay. The settings on record: H37Rv ATCC 27294, 120 h. In kind it is functional. An outline of the steps: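 Retest of compounds above 90% inhibition in the primary screen. Two-fold serial dilution on plate in Middlebrook 7H9 broth, in triplicate. Isoniazid as positive control. Plates sealed, 37 °C for 5 days. Then 1:1 Alamar Blue/10% Tween 80 added, 24 h more. Blue = inhibition, pink = growth. MIC taken as lowest inhibiting concentration.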

Converted amounts (≈) assume the structure as drawn.

As a reminder, the MIC is the smallest concentration in the dilution series that meets the test's criterion for growth inhibition. A higher MIC goes with a less susceptible organism. Turning to `Cn1c(=O)c2ncn(Cc3cc(=O)oc4cc(O)ccc34)c2n(C)c1=O`, the MIC in the assay on Escherichia coli came to 125 µg/mL (≈ 353 µM); in the assay with Staphylococcus aureus it was 15.6 µg/mL (≈ 44 µM); with Candida albicans, 62.5 µg/mL (≈ 176 µM); against Salmonella typhi, 31.5 µg/mL (≈ 88.9 µM). Besides, in assay [1], the Activity was found to be 15%.
For the molecule `Cc1ccc2oc(=O)cc(Cn3cnc4c(=O)n(C)c(=O)n(C)c43)c2c1`, the minimal inhibitory concentration (MIC) worked out at 3.9 µg/mL (≈ 11.1 µM) in the assay with Escherichia coli; 3.9 µg/mL (≈ 11.1 µM) against Staphylococcus aureus; 31.3 µg/mL (≈ 88.8 µM) against Candida albicans; 7.8 µg/mL (≈ 22.1 µM) in the assay with Salmonella typhi; 0.12 µg/mL (≈ 0.341 µM) in assay [2]. In assay [1], this molecule showed an Activity of 96%.
In the case of `NNC(=O)c1ccncc1` [ISONIAZID], the Activity in assay [1] is on record as 100%. This molecule also showed an MIC in assay [2] of 0.06 µg/mL (≈ 0.438 µM).
As to `Cn1c(=O)c2ncn(Cc3cc(=O)oc4ccc(Cl)cc34)c2n(C)c1=O`, the MIC amounted to 31.3 µg/mL (≈ 84 µM) in the assay on Escherichia coli; 31.3 µg/mL (≈ 84 µM) against Staphylococcus aureus; 125 µg/mL (≈ 335 µM) against Candida albicans; 62.5 µg/mL (≈ 168 µM) in the assay with Salmonella typhi; 3.9 µg/mL (≈ 10.5 µM) in assay [2]. In assay [1], this molecule gave an Activity of 92%.
On to `Cc1cc(C)c2c(Cn3cnc4c(=O)n(C)c(=O)n(C)c43)cc(=O)oc2c1`, for which the MIC came to 125 µg/mL (≈ 341 µM) with Escherichia coli; 15.6 µg/mL (≈ 42.6 µM) against Staphylococcus aureus; 250 µg/mL (≈ 682 µM) against Candida albicans; 250 µg/mL (≈ 682 µM) with Salmonella typhi; 0.97 µg/mL (≈ 2.65 µM) in assay [2]. The molecule also returned an Activity in assay [1] of 94%.
In the case of `Cn1c(=O)c2ncn(Cc3cc(=O)oc4ccc5ccccc5c34)c2n(C)c1=O`, the minimum inhibitory concentration (MIC) was 7.8 µg/mL (≈ 20.1 µM) against Escherichia coli; 7.8 µg/mL (≈ 20.1 µM) against Staphylococcus aureus; 62.5 µg/mL (≈ 161 µM) against Candida albicans; 15.6 µg/mL (≈ 40.2 µM) against Salmonella typhi; 1.95 µg/mL (≈ 5.02 µM) in assay [2]. Further, the Activity in assay [1] is 92%.
Consider `Cn1c(=O)c2ncn(Cc3cc(=O)oc4ccc(Br)cc34)c2n(C)c1=O`, for which the MIC against Escherichia coli came out at 31.3 µg/mL (≈ 75 µM); against Staphylococcus aureus it was 15.6 µg/mL (≈ 37.4 µM); against Candida albicans, 125 µg/mL (≈ 300 µM); in the assay with Salmonella typhi, 31.3 µg/mL (≈ 75 µM); in assay [2] it was 3.9 µg/mL (≈ 9.35 µM). In assay [1], this molecule displayed an Activity of 92%.
As to `Cn1c(=O)c2ncn(Cc3cc(=O)oc4ccc(C(C)(C)C)cc34)c2n(C)c1=O`, the MIC in the assay on Escherichia coli was 3.9 µg/mL (≈ 9.89 µM); in the assay on Staphylococcus aureus, 7.8 µg/mL (≈ 19.8 µM); in the assay with Candida albicans it was 62.5 µg/mL (≈ 158 µM); with Salmonella typhi, 7.8 µg/mL (≈ 19.8 µM); in assay [2], 0.48 µg/mL (≈ 1.22 µM). The same molecule had an Activity in assay [1] of 96%.
Consider `Cc1ccc2c(Cn3cnc4c(=O)n(C)c(=O)n(C)c43)cc(=O)oc2c1`, for which the MIC in the assay on Escherichia coli worked out at 31.3 µg/mL (≈ 88.8 µM); against Staphylococcus aureus, 62.5 µg/mL (≈ 177 µM); with Candida albicans it was 31.3 µg/mL (≈ 88.8 µM); in the assay on Salmonella typhi it was 125 µg/mL (≈ 355 µM); in assay [2], 1.95 µg/mL (≈ 5.53 µM). The same molecule came in with an Activity in assay [1] of 92%.
Consider `Cn1c(=O)c2ncn(Cc3cc(=O)oc4c3ccc3ccccc34)c2n(C)c1=O`, for which the MIC in the assay on Escherichia coli came out at 15.6 µg/mL (≈ 40.2 µM); against Staphylococcus aureus, 15.6 µg/mL (≈ 40.2 µM); against Candida albicans, 62.5 µg/mL (≈ 161 µM); against Salmonella typhi, 62.5 µg/mL (≈ 161 µM). The molecule further returned an Activity in assay [1] of 16%.
In turn, `C[C@@H]1[C@H](O)[C@@H](C)/C=C/C=C/C=C/C=C/C=C/C=C/C=C/[C@H](O[C@@H]2O[C@H](C)[C@@H](O)[C@H](N)[C@@H]2O)C[C@@H]2O[C@](O)(C[C@@H](O)C[C@@H](O)[C@H](O)CC[C@@H](O)C[C@@H](O)CC(=O)O[C@H]1C)C[C@H](O)[C@H]2C(=O)O` [AMPHOTERICIN B] had an MIC against Candida albicans of 0.97 µg/mL (≈ 1.05 µM).
Take `CN(C)[C@@H]1C(O)=C(C(N)=O)C(=O)[C@@]2(O)C(O)=C3C(=O)c4c(O)cccc4[C@@](C)(O)[C@H]3C[C@@H]12` [TETRACYCLINE]: the MIC with Escherichia coli, against Staphylococcus aureus and against Salmonella typhi was 3.9 µg/mL (≈ 8.78 µM) in each case.
With `COc1ccc2oc(=O)cc(Cn3cnc4c(=O)n(C)c(=O)n(C)c43)c2c1`, the MIC was determined as 7.8 µg/mL (≈ 21.2 µM) in the assay with Escherichia coli, 7.8 µg/mL (≈ 21.2 µM) against Staphylococcus aureus, 31.3 µg/mL (≈ 85 µM) with Candida albicans and 7.8 µg/mL (≈ 21.2 µM) with Salmonella typhi. This molecule returned an Activity in assay [1] of 56%.

Source of the values: ChEMBL document CHEMBL4196015, “Synthesis of coumarin-theophylline hybrids as a new class of anti-tubercular and anti-microbial agents” (2018).
